Experimental data taken from ChEMBL document CHEMBL1154778, “Synthesis and biological evaluation of C-5 methyl substituted 4-arylthio and 4-aryloxy-3-Iodopyridin-2(1H)-one type anti-HIV agents” (J Med Chem, 2009).
pIC50: −log10 of the molar value.

Key:
[1] = test system: Human immunodeficiency virus 1; test: Antiviral activity against HIV1 HXB2 harboring K103N mutant reverse transcriptase infected in human MT4 cells after 5 days by MTT assay; assay type: functional, organism-based; settings: Human immunodeficiency virus 1, HXB2, MT4, 120 h
Summary of the method: (§1)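 Mutant viruses were made by recombining the mutant PR-RT sequence into a PR-RT-deleted HIV-1 HXB2 proviral clone. MT4 cells were grown in RPMI 1640 with 10% FCS and antibiotics. Virus at 200 CCID50/well and 30000 cells/well were incubated with varied compound concentrations for 5 days at 37 °C, 5% CO2. MTT viability gave IC50, the concentration giving 50% infection versus the drug-free control.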

[2] = test system: Human immunodeficiency virus 1; test: Antiviral activity against HIV-1 LAI harboring wild type reverse transcriptase infected in human MT4 cells after 5 days by MTT assay; assay type: functional, organism-based; settings: Human immunodeficiency virus 1, LAI, MT4, 120 h
Summary of the method: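 MT4 cells were kept in RPMI 1640 with 10% fetal calf serum and antibiotics at 37 °C, 5% CO2. A range of compound concentrations was incubated with HIV-1 LAI at 200 CCID50/well and 30000 MT4 cells/well for 5 days at 37 °C. Cell viability was read by MTT, and IC50 was the concentration giving 50% infection versus the drug-free control.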

[3] = test system: Human immunodeficiency virus 1; test: Antiviral activity against HIV1 HXB2 harboring Y181C mutant reverse transcriptase infected in human MT4 cells after 5 days by MTT assay; assay type: functional, organism-based; settings: Human immunodeficiency virus 1, HXB2, MT4, 120 h; summary of the method: as §1
[4] = Selectivity index, ratio of CC50 for human MT4 cells to IC50 for HIV-1 LAI harboring wild type reverse transcriptase infected in human MT4 cells; assay type: functional
Summary of the method: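 Cytotoxicity was measured in mock-infected MT4 cultures (30000 cells/well) given the same compound concentration range, run in parallel with the infected cultures for 5 days at 37 °C, 5% CO2, with MTT viability. CC50 was the concentration reducing viability by 50% versus the drug-free control. SI was CC50 divided by IC50 against HIV-1 LAI.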

[5] = test system: Human immunodeficiency virus 1; test: Antiviral activity against HIV1 HXB2 harboring Y188L mutant reverse transcriptase infected in human MT4 cells after 5 days by MTT assay; assay type: functional, organism-based; settings: Human immunodeficiency virus 1, HXB2, MT4, 120 h; summary of the method: as §1
[6] = test system: Human immunodeficiency virus 1; test: Antiviral activity against HIV1 HXB2 harboring 227L and 106A mutant reverse transcriptase infected in human MT4 cells after 5 days by MTT assay; assay type: functional, organism-based; settings: Human immunodeficiency virus 1, HXB2, MT4, 120 h; summary of the method: as §1
[7] = test system: Human immunodeficiency virus 1; test: Antiviral activity against HIV1 HXB2 harboring 100I mutant reverse transcriptase infected in human MT4 cells after 5 days by MTT assay; assay type: functional, organism-based; settings: Human immunodeficiency virus 1, HXB2, MT4, 120 h; summary of the method: as §1
[8] = test system: Human immunodeficiency virus 1; test: Antiviral activity against HIV1 HXB2 harboring 179E mutant reverse transcriptase infected in human MT4 cells after 5 days by MTT assay; assay type: functional, organism-based; settings: Human immunodeficiency virus 1, HXB2, MT4, 120 h; summary of the method: as §1
[9] = test system: Human immunodeficiency virus 1; test: Antiviral activity against HIV1 HXB2 harboring 101E mutant reverse transcriptase infected in human MT4 cells after 5 days by MTT assay; assay type: functional, organism-based; settings: Human immunodeficiency virus 1, HXB2, MT4, 120 h; summary of the method: as §1
[10] = test system: Human immunodeficiency virus 1; test: Antiviral activity against HIV1 HXB2 harboring 190S mutant reverse transcriptase infected in human MT4 cells after 5 days by MTT assay; assay type: functional, organism-based; settings: Human immunodeficiency virus 1, HXB2, MT4, 120 h; summary of the method: as §1
[11] = test system: Human immunodeficiency virus 1; test: Antiviral activity against HIV1 HXB2 harboring 101E and K103N mutant reverse transcriptase infected in human MT4 cells after 5 days by MTT assay; assay type: functional, organism-based; settings: Human immunodeficiency virus 1, HXB2, MT4, 120 h; summary of the method: as §1
[12] = test system: Human immunodeficiency virus 1; test: Antiviral activity against HIV1 HXB2 harboring 106A mutant reverse transcriptase infected in human MT4 cells after 5 days by MTT assay; assay type: functional, organism-based; settings: Human immunodeficiency virus 1, HXB2, MT4, 120 h; summary of the method: as §1
[13] = test system: Human immunodeficiency virus 1; test: Antiviral activity against HIV1 HXB2 harboring 100I and K103N mutant reverse transcriptase infected in human MT4 cells after 5 days by MTT assay; assay type: functional, organism-based; settings: Human immunodeficiency virus 1, HXB2, MT4, 120 h; summary of the method: as §1
[14] = test system: Human immunodeficiency virus 1; test: Antiviral activity against HIV1 HXB2 harboring 190A mutant reverse transcriptase infected in human MT4 cells after 5 days by MTT assay; assay type: functional, organism-based; settings: Human immunodeficiency virus 1, HXB2, MT4, 120 h; summary of the method: as §1
[15] = test system: Human immunodeficiency virus 1; test: Antiviral activity against HIV1 HXB2 harboring 227C mutant reverse transcriptase infected in human MT4 cells after 5 days by MTT assay; assay type: functional, organism-based; settings: Human immunodeficiency virus 1, HXB2, MT4, 120 h; summary of the method: as §1
[16] = test system: Human immunodeficiency virus 1; test: Antiviral activity against HIV1 HXB2 harboring K103N and Y181C mutant reverse transcriptase infected in human MT4 cells after 5 days by MTT assay; assay type: functional, organism-based; settings: Human immunodeficiency virus 1, HXB2, MT4, 120 h; summary of the method: as §1
[17] = test system: Human immunodeficiency virus 1; test: Antiviral activity against HIV1 HXB2 harboring 138K mutant reverse transcriptase infected in human MT4 cells after 5 days by MTT assay; assay type: functional, organism-based; settings: Human immunodeficiency virus 1, HXB2, MT4, 120 h; summary of the method: as §1

Row | SMILES | pIC50 [1] | pIC50 [2] | pIC50 [3] | Ratio CC50/IC50 [4] | pIC50 [5] | pIC50 [6] | pIC50 [7] | pIC50 [8] | pIC50 [9] | pIC50 [10] | pIC50 [11] | pIC50 [12] | pIC50 [13] | pIC50 [14] | pIC50 [15] | pIC50 [16] | pIC50 [17]
1 | Cc1cc(C)cc(Sc2c(CN(C)Cc3ccco3)c(C)[nH]c(=O)c2I)c1 | 7.80 | 8.20 | 7.30 | >15849 | 6.10 |  |  |  |  |  |  |  |  |  |  |  | 
2 | Cc1cc(C)cc(Sc2c(Cn3cc(Br)cn3)c(C)[nH]c(=O)c2I)c1 | 8.30 | 8.00 | 7.40 | >10000 | 6.50 |  |  |  |  |  |  |  |  |  |  |  | 
3 | Cc1cc(C)cc(Sc2c(CSCC(C)C)c(C)[nH]c(=O)c2I)c1 | 8.00 | 8.10 | 6.70 | >12589 | 5.60 |  |  |  |  |  |  |  |  |  |  |  | 
4 | Cc1cc(C)cc(Sc2c(Cn3ncnn3)c(C)[nH]c(=O)c2I)c1 | 8.90 | 9.20 | 8.00 | >158489 | 7.50 | 7.30 | 8.90 | 9.10 | 8.48 | 9.52 | 8.30 | 9.22 | 8.40 | 9.00 | 7.30 | 7.48 | 8.59
5 | Cc1cc(C)cc(Sc2c(CSC(C)C)c(C)[nH]c(=O)c2I)c1 | 7.50 | 8.10 | 6.20 | >12589 | 5.50 |  |  |  |  |  |  |  |  |  |  |  | 
6 | Cc1cc(C)cc(Sc2c(Cn3cnc(C)c3/C=N/O)c(C)[nH]c(=O)c2I)c1 | 6.80 | 8.20 | 5.90 | >15849 | 5.50 |  |  |  |  |  |  |  |  |  |  |  | 
7 | Cc1cc(C)cc(Sc2c(CSCc3ccco3)c(C)[nH]c(=O)c2I)c1 | 8.30 | 8.20 | 7.40 | >12589 | 6.00 |  |  |  |  |  |  |  |  |  |  |  | 
8 | Cc1cc(C)cc(Oc2c(CSCC3CCCO3)c(C)[nH]c(=O)c2I)c1 (configuration not stated) | 7.59 | 8.10 | 7.20 | >12589 | 6.80 |  |  |  |  |  |  |  |  |  |  |  | 
9 | CC(=O)c1c(C)cn(Cc2c(C)[nH]c(=O)c(I)c2Sc2cc(C)cc(C)c2)c1C | 7.30 | 8.00 | 7.20 | 5012 | 6.70 |  |  |  |  |  |  |  |  |  |  |  | 
10 | Cc1cc(C)cc(Oc2c(Cn3cnnn3)c(C)[nH]c(=O)c2I)c1 | 8.85 | 9.10 | 8.23 | >100000 | 7.99 | 8.42 | 8.40 | 8.85 | 8.40 | 9.40 | 8.34 | 8.70 | 8.33 | 8.43 | 8.59 | 7.76 | 8.41
11 | Cc1cc(C)cc(Oc2c(CN3CCN(C(=O)c4ccco4)CC3)c(C)[nH]c(=O)c2I)c1 | 7.60 | 8.00 | 6.90 | 1585 | 6.80 |  |  |  |  |  |  |  |  |  |  |  | 
12 | Cc1cc(C)cc(Oc2c(Cn3cnc(C#N)c3C#N)c(C)[nH]c(=O)c2I)c1 | 7.50 | 8.00 | 6.70 | >10000 | 6.00 |  |  |  |  |  |  |  |  |  |  |  | 
13 | Cc1cc(C)cc(Sc2c(CN3CCCCC3)c(C)[nH]c(=O)c2I)c1 | 7.50 | 8.20 | 6.10 | >15849 | 5.10 |  |  |  |  |  |  |  |  |  |  |  | 
14 | Cc1cc(C)cc(Oc2c(Cn3cc(Br)cn3)c(C)[nH]c(=O)c2I)c1 | 8.10 | 8.10 | 7.50 | >12589 | 7.00 |  |  |  |  |  |  |  |  |  |  |  | 
15 | O=C1Nc2ccc(Cl)cc2[C@@](C#CC2CC2)(C(F)(F)F)O1 [EFAVIRENZ] |  |  |  |  |  | 7.60 |  | 8.30 | 8.20 | 6.60 |  |  |  | 8.00 |  |  | 
16 | Cc1ccnc2c1NC(=O)c1cccnc1N2C1CC1 [NEVIRAPINE] |  |  | 5.00 |  | 4.00 | 6.79 |  | 6.71 |  | 7.36 |  |  |  |  | 6.87 | 4.00 | 7.29
